For assay [1], the system named is Triticum aestivum. As to the kind of experiment: Inhibition of stem growth of Triticum aestivum at 100 mg/L. In kind it is functional. The procedure, abridged: (§1)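 Seeds of each species were grown in Petri dishes with 10 seeds per dish, at 28 °C, 70–80% RH, 16:8 h light:dark photoperiod and 3000 lx light for 5 days. Root and stem lengths were measured for the 10 seeds and averaged. Each test and its controls were run in three replicates, and the data were given probit analysis.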

For assay [2], the system named is Triticum aestivum. As to the kind of experiment: Inhibition of root growth of Triticum aestivum at 100 mg/L. The class given is functional. A digest of the protocol: as §1
In assay [3] the test system is Echinochloa crus-galli. Put plainly: Inhibition of stem growth of Echinochloa crus-galli at 100 mg/L. In kind it is functional. A digest of the protocol: as §1
In assay [4] the test system is Echinochloa crus-galli. As to the kind of experiment: Inhibition of root growth of Echinochloa crus-galli at 100 mg/L. The class given is functional. A digest of the protocol:
as §1

Assay [5] concerns Sorghum bicolor. As to the kind of experiment: Inhibition of stem growth of Sorghum bicolor at 100 mg/L. In kind it is functional. A digest of the protocol: as §1
Assay [6] concerns Sorghum bicolor. Put plainly: Inhibition of root growth of Sorghum bicolor at 100 mg/L. The class given is functional. The procedure, abridged:
as §1

Assay [7] concerns Brassica rapa subsp. oleifera. Put plainly: Inhibition of stem growth of Brassica campestris at 100 mg/L. The class given is functional. A digest of the protocol: as §1
Assay [8] deals with Brassica rapa subsp. oleifera. Put plainly: Inhibition of root growth of Brassica campestris at 100 mg/L. The class given is functional. The procedure, abridged:
as §1

In assay [9] the test system is Radish. As to the kind of experiment: Inhibition of stem growth of Raphanus sativus at 100 mg/L. The class given is functional. A digest of the protocol:
as §1

Assay [10] relates to Radish. As to the kind of experiment: Inhibition of root growth of Raphanus sativus at 100 mg/L. In kind it is functional. A digest of the protocol:
as §1

The test system of assay [11] is Cucumis sativus. As to the kind of experiment: Inhibition of stem growth of Cucumis sativus at 100 mg/L. In kind it is functional. A digest of the protocol: as §1
Assay [12] concerns Cucumis sativus. Put plainly: Inhibition of root growth of Cucumis sativus at 100 mg/L. In kind it is functional. The procedure, abridged: as §1
In assay [13] the test system is Aphis. As to the kind of experiment: Insecticidal activity against Aphis medicagini at 250 mg/L. The class given is functional. The procedure, abridged:
(§2)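 Groups of 10 of each species were placed in glass Petri dishes and sprayed with test solution using a Potter sprayer. After air-drying, they were held under normal rearing conditions. Mortality at 72 h was taken from the number and size of live larvae relative to untreated controls.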

For assay [14], the system named is Triticum aestivum. As to the kind of experiment: Herbicidal activity against Triticum aestivum at 450 g ai/ha in greenhouse in vivo test. In kind it is functional, organism-based.
Assay [15] has as its system Echinochloa crus-galli. Put plainly: Herbicidal activity against Echinochloa crus-galli at 450 g ai/ha in greenhouse in vivo test. In kind it is functional, organism-based.
Assay [16] deals with Sorghum bicolor. As to the kind of experiment: Herbicidal activity against Sorghum bicolor at 450 g ai/ha in greenhouse in vivo test. In kind it is functional, organism-based.
In assay [17] the test system is Brassica rapa subsp. oleifera. As to the kind of experiment: Herbicidal activity against Brassica campestris at 450 g ai/ha in greenhouse in vivo test. In kind it is functional, organism-based.
Assay [18] concerns Radish. As to the kind of experiment: Herbicidal activity against Raphanus sativus at 450 g ai/ha in greenhouse in vivo test. The class given is functional, organism-based.
For assay [19], the system named is Cucumis sativus. Put plainly: Herbicidal activity against Cucumis sativus at 450 g ai/ha in greenhouse in vivo test. The class given is functional, organism-based.
The test system of assay [20] is Tetranychus cinnabarinus. Put plainly: Insecticidal activity against Tetranychus cinnabarinus at 250 mg/L. In kind it is functional. A digest of the protocol: as §2

Calls of active or inactive are those of the source. No cut-off for these calls is given here.

For 9 compounds, inhibition and Activity results are on record in ChEMBL document CHEMBL1142895, “Discovery of a new insecticide lead by optimizing a target-diverse scaffold: tetrazolinone derivatives” (2007).

As to `O=c1n(Cc2nnc(SCc3ccccc3F)s2)nnn1-c1ccc(Cl)cc1`, the inhibition (as a rule, the share of the control response that was lost under treatment) at 100 µg/mL in assay [1] amounted to 80%; in assay [2], 80%; in assay [3], 70%; in [4], 60%; in [5], 70%; in assay [6], 70%. Further, the inhibition at 100 µg/mL in assay [7] came to 70%; in assay [8], 80%; in [9], 60%; in assay [10] it was 80%; in assay [11], 70%; in assay [12] it was 70%. In addition, the Activity was 18.6% in assay [13] and 0% in assay [20]. Further, the result in [14], in assay [15], in [16], in assay [17], in [18] and in assay [19] was inactive.
Turning to `O=c1c(Cn2nnn(-c3ccccc3Cl)c2=O)coc2ccccc12`, the inhibition at 100 µg/mL in assay [1] is 30%; in assay [2] it was 0%; in assay [3], 0%; in [4] it was 0%; in assay [5], 30%; in assay [6] it was 50%. The inhibition at 100 µg/mL was found to be 30% in assay [7]; 50% in assay [8]; 30% in [9]; 50% in assay [10]; 0% in assay [11]; 0% in assay [12]. Moreover, the Activity worked out at 13.3% in [13] and 2.9% in assay [20]. Besides, the result in assay [14], in assay [15], in assay [16], in assay [17], in assay [18] and in assay [19] was inactive.
With `CCCCCCCCSc1nnc(Cn2nnn(-c3ccc(Cl)cc3)c2=O)s1`, the inhibition at 100 µg/mL stood at 0% in assay [1]; 30% in assay [2]; 0% in assay [3]; 40% in [4]; 0% in [5]; 50% in [6]. The inhibition at 100 µg/mL in assay [7] was determined as 0%; in assay [8], 40%; in assay [9] it was 0%; in [10], 40%; in assay [11] it was 0%; in assay [12], 30%. The Activity is 0% in assay [13] and 2.9% in [20]. Besides, the outcome in assay [14], in assay [15], in [16], in [17], in assay [18] and in assay [19] was inactive.
For `O=c1c(Cn2nnn(-c3ccc(Cl)cc3)c2=O)coc2ccccc12`, the inhibition at 100 µg/mL in assay [1] is 30%; in assay [2] it was 0%; in assay [3] it was 0%; in assay [4] it was 0%; in assay [5] it was 0%; in [6], 0%. The inhibition at 100 µg/mL in assay [7], in assay [8], in assay [9], in [10], in assay [11] and in assay [12] was 0% each time. Besides, the values for the Activity in assay [13] and in assay [20] were 1.7% and 100%, respectively. For the same compound, the result in assay [14], in [15], in assay [16], in assay [17], in assay [18] and in [19] was inactive.
As to `Cc1cccc(Cn2nnn(-c3ccc(Cl)cc3)c2=O)c1`, the inhibition at 100 µg/mL in assay [1], in assay [2], in assay [3], in assay [4], in assay [5] and in assay [6] was 0% throughout. Also, the inhibition at 100 µg/mL amounted to 90% in assay [7]; 80% in [8]; 70% in [9]; 80% in assay [10]; 0% in assay [11]; 0% in [12]. Also, the Activity came to 8.3% in assay [13] and 4.3% in assay [20]. Further, the result in assay [14], in [15], in [16], in assay [17], in assay [18] and in assay [19] was inactive.
In the case of `CSc1nnc(Cn2nnn(-c3ccc(Cl)cc3)c2=O)s1`, the inhibition at 100 µg/mL in assay [1] is 50%; in assay [2], 60%; in assay [3], 0%; in [4] it was 30%; in [5] it was 40%; in assay [6], 60%. Besides, the inhibition at 100 µg/mL came to 70% in assay [7]; 0% in [8]; 50% in assay [9]; 50% in [10]; 60% in assay [11]; 40% in [12]. For the same compound, the results for the Activity in assay [13] and in assay [20] were 5.7% and 0%, respectively. Besides, the result in [14], in assay [15], in [16], in [17], in assay [18] and in assay [19] was inactive.
Consider `CCCCSc1nnc(Cn2nnn(-c3ccc(Cl)cc3)c2=O)s1`, for which the inhibition at 100 µg/mL in assay [1] was determined as 40%; in assay [2], 40%; in assay [3] it was 30%; in [4], 70%; in assay [5] it was 40%; in assay [6] it was 50%. For the same compound, the inhibition at 100 µg/mL in assay [7] was found to be 40%; in assay [8] it was 50%; in assay [9], 0%; in assay [10] it was 30%; in assay [11], 0%; in [12], 0%. The Activity in assay [13] came to 0%; in [20], 5.7%. The result in assay [14], in [15], in [16], in assay [17], in assay [18] and in assay [19] was inactive.
Regarding `O=c1n(Cc2cccc(F)c2)nnn1-c1ccc(Cl)cc1`, the inhibition at 100 µg/mL was 40% in assay [1]; 40% in assay [2]; 0% in assay [3]; 70% in [4]; 0% in assay [5]; 0% in assay [6]. The inhibition at 100 µg/mL amounted to 0% in [7]; 0% in [8]; 0% in assay [9]; 0% in assay [10]; 30% in [11]; 50% in assay [12]. Moreover, the Activity worked out at 0% in [13] and 5.7% in [20]. Moreover, the outcome in assay [14], in [15], in assay [16], in [17], in assay [18] and in assay [19] was inactive.
On to `CCOC(=O)C(C)Sc1nnc(Cn2nnn(-c3ccc(Cl)cc3)c2=O)o1` (stereo not given), for which the inhibition at 100 µg/mL in assay [1], in [2], in assay [3], in assay [4], in assay [5] and in assay [6] was 0% in each case. The inhibition at 100 µg/mL in assay [7] worked out at 60%; in assay [8] it was 80%; in assay [9], 0%; in [10], 0%; in assay [11], 0%; in assay [12] it was 0%. The Activity in [13] amounted to 8.3%; in [20], 0%. The result in [14], in [15], in assay [16], in assay [17], in [18] and in assay [19] was inactive.
